High-throughput results (PubChem)
Compounds with a hit are over-represented: about 2.4% of the library has one in this group of screens.
APOBEC3G inh – inhibitors of human APOBEC3G DNA deaminase. Q9HC16. AID 493012. inhibition, % at 20 µM. 330,000 tested, 0.28% active. recombinant A3G, ssDNA deamination FAM/TAMRA fluorescence;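 active = inhibition of at least 40% at 20 µM, with no more than 30% in the related APOBEC3A deaminase screen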;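 also: plate controls were DMSO wells with A3G for no effect and wells lacking A3G enzyme for full effect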
Target sequence (Q9HC16 whole entry, looked up): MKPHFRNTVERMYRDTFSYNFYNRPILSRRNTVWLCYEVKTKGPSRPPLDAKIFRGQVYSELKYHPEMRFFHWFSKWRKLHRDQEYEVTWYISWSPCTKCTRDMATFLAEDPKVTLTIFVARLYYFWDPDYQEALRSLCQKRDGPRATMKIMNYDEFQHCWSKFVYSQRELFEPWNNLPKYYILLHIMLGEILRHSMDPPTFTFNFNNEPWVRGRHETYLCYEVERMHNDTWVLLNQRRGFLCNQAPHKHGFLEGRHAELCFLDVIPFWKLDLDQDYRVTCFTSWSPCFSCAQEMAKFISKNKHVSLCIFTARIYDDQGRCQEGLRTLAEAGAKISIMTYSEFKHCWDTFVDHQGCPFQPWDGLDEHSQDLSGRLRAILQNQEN
HKDC1 inh – inhibitors of human hexokinase HKDC1. 340,000 tested, 0.16% active. recombinant HKDC1, G6PDH/diaphorase resazurin coupled fluorescence. inhibition, % at 20 µM. Q2TB90;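 active = inhibition above about 35% when tested at 20 µM, limit read from the data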;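 also: plate controls were DMSO wells with enzyme for no effect and DMSO wells lacking enzyme for full effect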
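Test system: HK5 enzyme. Quantity: 5 µg/mL HK5 final. Reagent: glucose and ATP substrates. Schedule: 90 min reaction incubation at room temperature, dark. Technique: resazurin-to-resorufin fluorescence via G6PDH and diaphorase coupling, 525/613 nm. Control set: DMSO wells with and without enzyme mix.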
UBC9 SUMO inh – blocks human SUMOylation mediated by UBC9; inhibition, % at 35 µM; AID 2006; HTRF SUMOylation assay, SAE1/SAE2 + UBC9, in vitro; P63279; 290,000 tested, 0.36% active; in the data active = inhibition above about 50%, passing the limit was not always enough
Target sequence (P63279 whole entry, looked up): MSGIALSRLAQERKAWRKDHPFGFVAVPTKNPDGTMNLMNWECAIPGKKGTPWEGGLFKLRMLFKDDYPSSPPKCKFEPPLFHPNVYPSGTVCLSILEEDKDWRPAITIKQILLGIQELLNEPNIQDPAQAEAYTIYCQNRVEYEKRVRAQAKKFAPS
PfGluPho inh – PfG6PD (Plasmodium falciparum) enzyme inhibition; AID 504690; PfGluPho enzyme, NADPH resazurin-diaphorase fluorescence; 350,000 tested, 0.78% active; inhibition, % at 20 µM;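 active = inhibition reaching at least a set limit at 20 µM in the primary screen, cut at about 59% in these data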;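 also: 0% = DMSO wells with substrate and 100% = DMSO wells lacking glucose-6-phosphate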
A3A deaminase – inhibitors of human APOBEC3A DNA deaminase | P31941 | recombinant A3A, FAM/TAMRA ssDNA deamination fluorescence | inhibition, % at 20 µM | 330,000 tested, 0.41% active;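 active = at least 40% inhibition at 20 µM here, with at most 30% in a related deaminase screen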;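 also: plate controls were A3A with DMSO for no effect and wells lacking A3A enzyme for full effect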
M18AAP inhibitor – blocks P. falciparum M18 aspartyl aminopeptidase; inhibition, % at 7.35 µM; AID 1822; 290,000 tested, 1.2% active; recombinant PfM18AAP, H-Glu-NHMec fluorogenic cleavage;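 active = inhibition above the campaign mean inhibition over all tested compounds plus 3 SD, cut at about 28% in these data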;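 also: 0% = plate median of test compound wells and 100% = 2 mM ZnCl2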
* = called active by the depositor; x = no result shown.

SMILES	APOBEC3G inh	HKDC1 inh	UBC9 SUMO inh	PfGluPho inh	A3A deaminase	M18AAP inhibitor
Cc1ccsc1C(=O)C1CCCN(Cc2ccc(-n3cccn3)cc2)C1 (stereo not drawn)	-7.7	4.4	65.4*	34.8	0.8	3.0
C=CCn1c(O)c(C(C)=Nc2ccc(N(CC)CC)cc2)c(=O)[nH]c1=O	-1.0	-5.1	9.7	20.1	1.8	29.4*
Cc1ccc(N2CCN(CCc3ccccc3)CC2)cc1	-1.0	0.6	7.1	7.4	7.0	-10.3
O=C1NC(=S)N(c2ccccc2)C(=O)/C1=C/c1ccco1	52.6	67.6*	9.7	18.7	79.6	12.7
Oc1ccccc1/C=N/NP(=S)(c1ccccc1)c1ccccc1	-5.1	2.0	-28.1	-10.7	-3.0	-2.3
COc1ccc(OC)c(C2=NOC(C(=O)N3CCC4(CC3)OCCO4)C2)c1 (stereo not drawn)	-4.9	-0.3	-5.3	-0.5	1.6	1.0
CC(C)[C@H]1C(=O)N2CCC[C@H]2[C@]2(O)O[C@](NC(=O)[C@@H]3C=C4c5cccc6[nH]cc(c56)C[C@H]4N(C)C3)(C(C)C)C(=O)N12	-13.9	12.1	63.7	27.4	-5.1	5.4
O=[N+]([O-])/C=C/c1c(Cl)cccc1Cl	x	0.0	x	101.3*	x	x
CC(C)OCCCNC(=O)c1c(N)n(CC2CCCO2)c2nc3ccccc3nc12 (stereo not drawn)	-7.0	16.4	98.1*	35.9	-1.5	6.3
O=C1NC(=S)N(Cc2ccco2)C(=O)/C1=C\c1cccs1	x	x	94.2*	x	x	22.6
Cc1ccsc1C(=O)C1CCCN(Cc2cccc(-n3cccn3)c2)C1 (stereo not drawn)	-1.9	-3.1	-12.4	14.1	-0.1	3.9
COc1ccc(N2C(=O)NC(=O)/C(=C/c3ccc([N+](=O)[O-])s3)C2=O)cc1	12.6	5.1	50.8*	55.9	27.3	4.5
O=C1NC(=O)N(Cc2ccc(F)cc2)C(=O)/C1=C\c1ccc([N+](=O)[O-])s1	22.5	12.0	63.4*	71.2*	15.1	-9.8
CCCNC(=O)c1c(N)n(CC2CCCO2)c2nc3ccccc3nc12 (stereo not drawn)	-0.6	17.4	101.5*	26.9	1.9	0.4
COc1ccc(Cn2c(N)c(C(=O)NCc3ccco3)c3nc4ccccc4nc32)cc1	-4.3	7.4	95.3	15.3	-13.0	11.9
CCC(CC)NCc1c[nH]c2ccccc12	-5.4	-4.8	5.2	6.9	0.2	1.6
CC[C@@]1(O)C(=O)OCc2c1cc1n(c2=O)Cc2cc3ccccc3nc2-1	x	x	49.2	x	x	2.6
CC(C)CCP(=O)(O)c1ccccc1	-7.4	-9.9	11.6	4.3	-3.5	-3.2
CCn1nc(-c2cccs2)nc2c(=O)n(C)c(=O)nc1-2	x	-30.5	100.7*	107.1*	x	x
C(#CCN1CCOCC1)COC/C=C/c1ccccc1	-3.8	-1.0	-15.2	-2.3	1.9	31.3*
CCOc1cccc(N2C(=O)/C(=C/c3ccco3)C(=O)NC2=S)c1	62.2	11.2	15.5	-8.7	96.0	7.4
O=C(O)Cn1cc(/C=C2\C(=O)NC(=O)N(c3ccc(F)cc3)C2=O)c2ccccc21	-1.3	x	2.8	x	-1.3	15.4
CC(C)COc1ccc(Cc2c(O)[nH]c(=S)[nH]c2=O)cc1	12.4	-4.8	0.9	-30.9	-10.1	-13.9
CC(C)OP(=O)(OC(C)C)C(O)c1cccnc1 (stereo not drawn)	-2.2	-6.7	2.3	-3.4	2.8	-3.9
CC(=Nc1ccccc1N)c1c(O)n(C)c(=O)n(C)c1=O	1.2	-4.0	1.0	4.6	-4.7	-4.8
SMILES	APOBEC3G inh	HKDC1 inh	UBC9 SUMO inh	PfGluPho inh	A3A deaminase	M18AAP inhibitor
CCOC(=O)C1(c2ccccc2)CCN(CCc2ccc(NC(=O)CCC(=O)O)cc2)CC1	x	-5.4	x	10.4	x	x
Cc1cc(O)c2c(c1)C(=O)C13C(=C2O)C(=O)[C@H]2[C@@H](O)[C@@H]1[C@H]1[C@H](O)[C@@H]3C(=O)C3=C(O)c4c(O)cc(C)cc4C(=O)C312 (stereo partly drawn)	3.8	67.4*	x	28.8	10.9	x
COc1ccccc1/C=N/N=C(/N)N[N+](=O)[O-]	-3.9	-7.3	1.8	4.9	-1.6	9.8
C=CCn1c(O)c(C(CC)=Nc2ccc(N(CC)CC)cc2)c(=O)[nH]c1=O	5.0	-2.8	16.6	-4.4	2.7	28.8*
COc1ccc(N2C(=O)NC(=O)/C(=C\c3ccc([N+](=O)[O-])s3)C2=O)cc1	16.5	5.5	48.8	63.1*	19.3	-1.6
COc1cc(C=C2C(=O)NC(=O)NC2=O)ccc1OCc1ccc([N+](=O)[O-])cc1	x	7.3	8.7	37.4	x	0.9
CCN(CC)c1ccc(/C=C/[N+](=O)[O-])cc1	-8.8	9.6	-2.0	3.9	-0.8	23.4
CCCCn1c(N)c(C(=O)OCCOC)c2nc3ccccc3nc21	-3.5	2.9	66.7*	7.0	5.8	2.2
CN1CCC2(CC1)C(C#N)=C(N)NC(S)=C2C#N	-10.0	11.3	57.2*	39.2	-3.2	13.0
O=C(NC1CCCCC1)Oc1cc2oc(=O)sc2cc1Cl	-1.6	-5.4	-2.8	38.9	7.0	31.2*
CN(C)C(=O)Oc1c(Cl)cc(Cl)c2ccccc12	-9.0	4.8	12.5	-25.0	-3.5	-1.4
COc1ccccc1N1C(=O)NC(=O)/C(=C/c2ccc([N+](=O)[O-])s2)C1=O	18.4	8.5	33.5	72.1*	13.8	6.3
CN1C(=O)/C(=C/c2cccn2-c2ccc3ccccc3c2)C(=O)NC1=S	16.1	21.6	12.3	0.2	14.2	-25.2
C=CCn1c(O)c(C(C)=Nc2ccc(N(C)C)cc2)c(=O)[nH]c1=O	-4.4	2.3	-5.6	9.5	-2.8	30.5*
COC1=C(C)C(=O)C2=C(C1=O)C(CO)N1C(C#N)C3CC4C(C1C2N1CCOC41)N3C (stereo not drawn)	x	32.3	x	84.2*	x	x
NC(=O)Cn1cc(C=C2C(=O)NC(=O)NC2=O)c2ccccc21	4.5	2.8	3.2	16.8	-1.6	28.6*
CC(C)(C)C(O)C(Oc1ccc(Cl)cc1)n1cncn1 (stereo not drawn)	-5.6	-0.1	2.1	-6.1	0.6	-7.4
O=C1NC(=S)NC(=O)C1Cc1ccccc1	x	-5.7	x	-1.8	x	x
CC(C)OC(=O)c1c(N)n(CC2CCCO2)c2nc3ccccc3nc12 (stereo not drawn)	0.7	1.1	41.8	22.2	-2.9	-6.7
CCC1(OC(=O)CN)C(=O)OCc2c1cc1n(c2=O)Cc2cc3ccccc3nc2-1 (stereo not drawn)	x	0.5	57.1*	-1.8	x	0.3
CN1CC(C(=O)c2ccc(Cl)cc2)C(c2ccccc2)C1 (stereo not drawn)	-6.4	5.7	18.4	-2.2	-0.3	-4.2
Nc1c(C(=O)NCc2ccco2)c2nc3ccccc3nc2n1Cc1ccc(F)cc1	13.9	22.2	99.9*	23.6	1.7	23.2
CN1C[C@H](CO)C=C2c3cccc4[nH]cc(c34)C[C@H]21	31.6	11.7	65.3*	52.8	5.7	18.1
O=C1/C(=C/c2ccc3c(c2)OCO3)N2CCC1CC2	-3.5	-5.4	1.9	-10.1	0.6	1.6
